Assay results as given in ChEMBL document CHEMBL1250467, “Design, synthesis, and anticonvulsant activity of new N-Mannich bases derived from spirosuccinimides and spirohydantoins” (Bioorg Med Chem, 2010).
Calls of active or inactive are those of the source. No cut-off for these calls is given here.

Tests used:
Mus musculus [1] = assay: Anticonvulsant activity in CF1 albino mouse assessed as protection against maximal electroshock-induced seizures at 300 mg/kg, ip after 0.5 hrs; assay type: functional, organism-based; set-up: dose 300 mg/kg
In short: (§1)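 Male CF-1 mice; compounds suspended in 0.5% methylcellulose/water and injected ip at 30, 100 and 300 mg/kg. MES, scPTZ (pentylenetetrazole 85 mg/kg sc at the test time) and rotarod neurotoxicity were scored at 0.5 and 4 h. Value is the lowest dose active or toxic in half or more of the animals; signs such as ataxia or tremor were recorded.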

Mus musculus [2] = assay: Anticonvulsant activity in ip dosed CF1 albino mouse assessed as dose required to protect against maximal electroshock-induced seizures after 4 hrs; assay type: functional; in short: as §1
Mus musculus [3] = assay: Neurotoxicity in ip dosed CF1 albino mouse assessed as dose required to cause toxicity after 4 hrs by rotarod test; assay type: organism-based; conditions: in vivo; in short: as §1
Mus musculus [4] = assay: Anticonvulsant activity in CF1 albino mouse assessed as protection against electrically-induced seizure at 100 mg/kg, ip after 4 hrs by 6Hz psychomotor seizure test; assay type: functional
In short: (§2)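 Male CF-1 mice, compound suspended in 0.5% methylcellulose/water, given ip at 100 mg/kg; four mice per time point (0.25, 0.5, 1, 2, 4 h). Corneal stimulation with 0.2 ms monopolar rectangular pulses at 6 Hz for 3 s from a constant-current device, mice manually restrained. A mouse counted as protected if normal exploratory behaviour resumed within 10 s; motor impairment was noted alongside.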

Rattus norvegicus [5] = assay: Anticonvulsant activity in Sprague-Dawley rat assessed as protection against pilocarpine-induced status epilepticus at 600 mg/kg, ip measured after clonus of one of the fore limbs seizure stage; assay type: functional, organism-based; set-up: dose 600 mg/kg
In short: (§3)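 Male Sprague–Dawley rats (150–180 g) received compound ip at 600 mg/kg, then a challenge dose of pilocarpine. Seizure severity graded on the Racine scale; rats were scored as protected or not, and body weight change was taken 24 h after the first stage III seizure.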

Mus musculus [6] = assay: Anticonvulsant activity in CF1 albino mouse assessed as protection against electrically-induced seizure at 100 mg/kg, ip after 0.25 hrs by 6Hz psychomotor seizure test; assay type: functional, organism-based; set-up: dose 100 mg/kg; in short: as §2
Rattus norvegicus [7] = assay: Anticonvulsant activity in Sprague-Dawley rat assessed as protection against maximal electroshock-induced seizures at 30 mg/kg po after 4 hrs; assay type: functional
In short: (§4)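 Male Sprague–Dawley rats, four per group, given 30 mg/kg orally as a 0.5% methylcellulose/water suspension. MES protection scored at 0.25, 0.5, 1, 2 and 4 h after dosing, motor impairment checked in parallel; data are the number of the four rats protected.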

Rattus norvegicus [8] = assay: Toxicity in Sprague-Dawley rat assessed as change in body weight at 600 mg/kg, ip measured after 24 hrs of clonus of one of the fore limbs seizure stage in non-protected rat; assay type: organism-based; set-up: dose 600 mg/kg, route intraperitoneal; conditions: in vivo; in short: as §3
Mus musculus [9] = assay: Neurotoxicity in CF1 albino mouse at 300 mg/kg, ip after 0.5 hrs by rotarod test; assay type: toxicity, organism-based; set-up: dose 300 mg/kg, route intraperitoneal; conditions: in vivo; in short: as §1
Rattus norvegicus [10] = species on record: Rattus norvegicus; assay: Protection index, ratio of TD50 for Sprague-Dawley rat by rotarod test to ED50 for Sprague-Dawley rat by maximal electroshock test; assay type: functional
In short: (§5)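 Male Sprague–Dawley rats dosed orally (0.5% methylcellulose/water suspension), groups of eight, tested at the previously estimated time of peak effect. Doses varied until at least three points lay in the 10–90% range of protection (MES, scPTZ) or minimal rotarod neurotoxicity. ED50/TD50 with 95% confidence intervals came from regression; PI = TD50/ED50.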

Rattus norvegicus [11] = assay: Anticonvulsant activity in Sprague-Dawley rat assessed as protection against maximal electroshock-induced seizures at 30 mg/kg po after 0.5 hrs; assay type: functional; in short: as §4
Mus musculus [12] = assay: Toxicity in CF1 albino mouse assessed as minimal motor impairment at 100 mg/kg, ip after 2 hrs; assay type: organism-based; set-up: dose 100 mg/kg, route intraperitoneal; conditions: in vivo; in short: as §2
Mus musculus [13] = assay: Anticonvulsant activity in CF1 albino mouse assessed as protection against subcutaneous pentylenetetrazole-induced seizures at 300 mg/kg, ip after 4 hrs; assay type: functional, organism-based; set-up: dose 300 mg/kg; in short: as §1
Mus musculus [14] = assay: Anticonvulsant activity in CF1 albino mouse assessed as protection against electrically-induced seizure at 100 mg/kg, ip after 0.5 hrs by 6Hz psychomotor seizure test; assay type: functional, organism-based; set-up: dose 100 mg/kg; in short: as §2
Rattus norvegicus [15] = assay: Anticonvulsant activity in Sprague-Dawley rat assessed as protection against maximal electroshock-induced seizures at 30 mg/kg po after 2 hrs; assay type: functional; in short: as §4
Rattus norvegicus [16] = assay: Anticonvulsant activity in Sprague-Dawley rat assessed as protection against pilocarpine-induced status epilepticus at 600 mg/kg, ip; assay type: functional, organism-based; set-up: dose 600 mg/kg; in short: as §3
Rattus norvegicus [17] = assay: Anticonvulsant activity in Sprague-Dawley rat assessed as protection against maximal electroshock-induced seizures at 30 mg/kg po after 1 hr; assay type: functional; in short: as §4
Rattus norvegicus [18] = assay: Anticonvulsant activity in po dosed Sprague-Dawley rat assessed as time required to peak protection against seizures; assay type: functional
Mus musculus [19] = assay: Anticonvulsant activity in CF1 albino mouse assessed as protection against subcutaneous pentylenetetrazole-induced seizures at 300 mg/kg, ip after 0.5 hrs; assay type: functional, organism-based; set-up: dose 300 mg/kg; in short: as §1
Mus musculus [20] = assay: Anticonvulsant activity in CF1 albino mouse assessed as protection against electrically-induced seizure at 100 mg/kg, ip after 1 hr by 6Hz psychomotor seizure test; assay type: functional; conditions: route intraperitoneal; in short: as §2
[21] = Neurotoxicity in po dosed Sprague-Dawley rat by rotarod test; assay type: toxicity, organism-based; conditions: in vivo; in short: as §5
Rattus norvegicus [22] = assay: Toxicity in Sprague-Dawley rat assessed as change in body weight at 600 mg/kg, ip measured after 24 hrs of clonus of one of the fore limbs seizure stage in protected rat; assay type: organism-based; set-up: dose 600 mg/kg, route intraperitoneal; conditions: in vivo; in short: as §3
Rattus norvegicus [23] = assay: Anticonvulsant activity in po dosed Sprague-Dawley rat assessed as protection against maximal electroshock-induced seizures; assay type: functional; in short: as §5
[24] = Displacement of [3H]batrachotoxin from neurotoxin site 2 of voltage-gated sodium channel in rat forebrain tissue; conditions: read-out: IC50
Rattus norvegicus [25] = assay: Anticonvulsant activity in Sprague-Dawley rat assessed as protection against maximal electroshock-induced seizures at 30 mg/kg po after 0.25 hrs; assay type: functional; in short: as §4
Rattus norvegicus [26] = assay: Anticonvulsant activity in po dosed Sprague-Dawley rat assessed as protection against subcutaneous pentylenetetrazole-induced seizures; assay type: functional; in short: as §5
Mus musculus [27] = assay: Neurotoxicity in CF1 albino mouse assessed as unable to grasp rotarod at 100 mg/kg, ip after 4 hrs by rotarod test; assay type: toxicity, organism-based; set-up: dose 100 mg/kg, route intraperitoneal; conditions: in vivo; in short: as §1
Mus musculus [28] = assay: Anticonvulsant activity in ip dosed CF1 albino mouse assessed as dose required to protect against subcutaneous pentylenetetrazole-induced seizures after 0.5 hrs; assay type: functional; in short: as §1
Mus musculus [29] = assay: Anticonvulsant activity in ip dosed CF1 albino mouse assessed as dose required to protect against maximal electroshock-induced seizures after 0.5 hrs; assay type: functional; in short: as §1
Mus musculus [30] = assay: Neurotoxicity in CF1 albino mouse at 300 mg/kg, ip after 4 hrs by rotarod test; assay type: toxicity, organism-based; set-up: dose 300 mg/kg, route intraperitoneal; conditions: in vivo; in short: as §1
Mus musculus [31] = assay: Anticonvulsant activity in ip dosed CF1 albino mouse assessed as dose required to protect against subcutaneous pentylenetetrazole-induced seizures after 4 hrs; assay type: functional; in short: as §1
Mus musculus [32] = assay: Neurotoxicity in CF1 albino mouse assessed as mortality at 300 mg/kg, ip after 4 hrs by rotarod test; assay type: toxicity, organism-based; set-up: dose 300 mg/kg, route intraperitoneal; conditions: in vivo
In short: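 Male CF-1 albino mice, groups of eight, were given the compound ip as a suspension in 0.5% methylcellulose/water at 30, 100 and 300 mg/kg. Rotarod testing at 0.5 and 4 h scored inability to keep balance on the rod. The value is the lowest dose causing toxicity in half or more animals, with response comments such as death.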

Mus musculus [33] = assay: Neurotoxicity in CF1 albino mouse assessed as ataxia at 300 mg/kg, ip after 4 hrs by rotarod test; assay type: toxicity, organism-based; set-up: dose 300 mg/kg, route intraperitoneal; conditions: in vivo; in short: as §1
Mus musculus [34] = assay: Neurotoxicity in CF1 albino mouse assessed as muscle spasms at 300 mg/kg, ip after 4 hrs by rotarod test; assay type: toxicity, organism-based, Muscle tissue; set-up: dose 300 mg/kg, route intraperitoneal; conditions: in vivo; in short: as §1
Mus musculus [35] = assay: Neurotoxicity in CF1 albino mouse assessed as tremors at 300 mg/kg, ip after 4 hrs by rotarod test; assay type: toxicity, organism-based; set-up: dose 300 mg/kg, route intraperitoneal; conditions: in vivo; in short: as §1

| SMILES | Activity (Mus musculus [1]) | Activity (Mus musculus [2]) [mg/kg] | Activity (Rattus norvegicus [7]) [%] | PI (Rattus norvegicus [10]) | Activity (Rattus norvegicus [11]) | Activity (Mus musculus [13]) | Activity (Rattus norvegicus [15]) [%] | Activity (Rattus norvegicus [17]) [%] | Time (Rattus norvegicus [18]) [h] | Activity (Mus musculus [19]) | TD50 [21] [mg/kg] | ED50 (Rattus norvegicus [23]) [mg/kg] | Activity (Rattus norvegicus [25]) | Activity (Mus musculus [29]) [mg/kg] | Activity (Mus musculus [30]) | other results |
| --- | --- | --- | --- | --- | --- | --- | --- | --- | --- | --- | --- | --- | --- | --- | --- | --- |
| O=C1CC2(CCc3ccccc3C2)C(=O)N1CN1CCN(c2cccc(C(F)(F)F)c2)CC1 (centres undefined) | inactive | 100 | 100 | >27.78 | inactive | inactive | 75 | 75 | 2 | inactive | > 250 | 9 | inactive | – | – | Activity (Mus musculus [3]): 300 mg/kg; Activity (Mus musculus [4]): inactive; Activity (Rattus norvegicus [5]): inactive; Activity (Mus musculus [6]): inactive; Activity (Rattus norvegicus [8]): 15 g; Activity (Mus musculus [9]): Non-toxic; Activity (Mus musculus [12]): Toxic; Activity (Mus musculus [14]): inactive; Activity (Rattus norvegicus [16]): inactive; Activity (Mus musculus [20]): 25%; Activity (Rattus norvegicus [22]): Non-toxic; IC50 [24]: 9.28 µM |
| O=C1NC2(CCc3ccccc3C2)C(=O)N1CN1CCN(CCO)CC1 (centres undefined) | – | 300 | 100 | >20.09 | 25% | – | 100 | 50 | 4 | – | > 300 | 14.9 | inactive | 100 | Non-toxic | ED50 (Rattus norvegicus [26]): > 250 mg/kg; Activity (Mus musculus [27]): Non-toxic; Activity (Mus musculus [28]): 100 mg/kg; Activity (Mus musculus [31]): 300 mg/kg |
| O=C1NC2(CCc3ccccc3C2)C(=O)N1CN1CCN(Cc2ccccc2)CC1 (centres undefined) | – | 100 | 50 | – | 50% | inactive | 50 | 75 | – | inactive | – | – | 25% | 100 | Non-toxic | Activity (Mus musculus [32]): Non-toxic |
| O=C1NC2(CCc3ccccc3C2)C(=O)N1CN1CCN(c2ccccc2F)CC1 (centres undefined) | inactive | 100 | – | – | – | inactive | – | – | – | inactive | – | – | – | – | – | Activity (Mus musculus [33]): Non-toxic; Activity (Mus musculus [34]): Non-toxic; Activity (Mus musculus [35]): Non-toxic |
